Laboratory results taken from the M2OR odorant receptor database.
Substitutions are numbered along the chain they refer to.

Experiments:
Conditions in all cases: stereoisomer not certain
OR9Q1 (Homo sapiens) = target: T1, OR9Q1 (Homo sapiens) (UniProt Q8NGQ5)
T1 sequence (whole entry): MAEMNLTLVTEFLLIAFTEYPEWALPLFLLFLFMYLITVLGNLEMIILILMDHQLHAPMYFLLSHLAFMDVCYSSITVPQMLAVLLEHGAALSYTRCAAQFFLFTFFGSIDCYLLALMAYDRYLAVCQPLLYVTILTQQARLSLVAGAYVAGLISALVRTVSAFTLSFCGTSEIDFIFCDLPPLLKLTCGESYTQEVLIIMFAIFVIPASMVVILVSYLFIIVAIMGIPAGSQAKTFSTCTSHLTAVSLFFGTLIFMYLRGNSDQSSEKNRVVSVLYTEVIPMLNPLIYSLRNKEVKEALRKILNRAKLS
In short: (§1)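 Values were gathered from published papers (main text and supplementary material), with extra details requested from the original authors when needed, and checked for typos and inconsistencies. Each receptor–molecule pair is called responsive (active) if the original authors judged the measured signal statistically different from baseline, and non-responsive (inactive) otherwise. Assay methods varied by source, often transient mammalian cell-line luciferase assays. Recorded details include cell line, G-protein, co-transfected protein and tags.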

OR9Q2 (Homo sapiens) = target: T2, OR9Q2 (Homo sapiens) (UniProt Q8NGE9)
T2 sequence (whole entry): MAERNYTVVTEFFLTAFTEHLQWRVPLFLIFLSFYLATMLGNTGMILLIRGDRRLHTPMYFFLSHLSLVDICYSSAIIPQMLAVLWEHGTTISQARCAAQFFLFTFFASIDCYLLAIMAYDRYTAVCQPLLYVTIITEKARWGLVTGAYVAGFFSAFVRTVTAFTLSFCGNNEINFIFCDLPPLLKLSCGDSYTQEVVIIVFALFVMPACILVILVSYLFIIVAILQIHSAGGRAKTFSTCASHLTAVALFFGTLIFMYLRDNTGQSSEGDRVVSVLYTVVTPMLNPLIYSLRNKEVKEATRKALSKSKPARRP
In short: as §1

Or10j5 (Mus musculus) = target: T3, Or10j5 (Mus musculus) (UniProt Q62007)
T3 sequence (whole entry): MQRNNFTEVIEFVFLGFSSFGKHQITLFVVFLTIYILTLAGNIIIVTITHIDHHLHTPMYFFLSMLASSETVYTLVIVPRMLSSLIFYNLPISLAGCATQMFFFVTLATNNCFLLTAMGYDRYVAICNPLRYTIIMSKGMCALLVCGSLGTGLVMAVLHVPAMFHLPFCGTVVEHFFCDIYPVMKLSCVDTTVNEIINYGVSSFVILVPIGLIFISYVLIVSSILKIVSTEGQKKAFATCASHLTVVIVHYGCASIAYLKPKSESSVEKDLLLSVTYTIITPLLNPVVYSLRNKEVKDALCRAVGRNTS
In short: as §1

OR9Q1 A83T = tested on: T4, OR9Q1 A83T
T4 sequence (whole entry): T1 sequence (whole entry) with A83T
In short: as §1

OR9Q2 C179R = tested on: T5, OR9Q2 C179R
T5 sequence (whole entry): T2 sequence (whole entry) with C179R
In short: as §1

Or2c1 (Mus musculus) = target: T6, Or2c1 (Mus musculus) (UniProt P23275)
T6 sequence (whole entry): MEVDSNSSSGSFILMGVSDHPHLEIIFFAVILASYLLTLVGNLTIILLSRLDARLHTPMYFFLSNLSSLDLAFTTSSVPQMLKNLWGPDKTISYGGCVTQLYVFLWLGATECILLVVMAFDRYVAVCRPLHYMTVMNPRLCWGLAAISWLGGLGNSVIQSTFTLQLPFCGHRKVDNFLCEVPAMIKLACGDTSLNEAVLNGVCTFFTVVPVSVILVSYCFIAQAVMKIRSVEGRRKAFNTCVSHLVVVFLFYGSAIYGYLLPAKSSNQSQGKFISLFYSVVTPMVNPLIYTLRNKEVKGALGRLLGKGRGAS
In short: as §1

Or5ar1 (Mus musculus) = target: T7, Or5ar1 (Mus musculus) (UniProt Q8VGS3)
T7 sequence (whole entry): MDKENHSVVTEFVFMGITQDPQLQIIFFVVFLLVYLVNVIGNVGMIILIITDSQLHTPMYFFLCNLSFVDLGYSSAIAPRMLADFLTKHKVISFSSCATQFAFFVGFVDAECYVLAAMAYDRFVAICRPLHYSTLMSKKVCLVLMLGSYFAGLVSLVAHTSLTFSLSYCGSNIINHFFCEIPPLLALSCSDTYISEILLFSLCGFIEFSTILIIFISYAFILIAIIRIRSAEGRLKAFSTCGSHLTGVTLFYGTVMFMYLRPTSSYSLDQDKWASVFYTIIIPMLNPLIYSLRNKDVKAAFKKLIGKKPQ
In short: as §1

Or5p80 (Mus musculus) = target: T8, Or5p80 (Mus musculus) (UniProt Q8VG42)
T8 sequence (whole entry): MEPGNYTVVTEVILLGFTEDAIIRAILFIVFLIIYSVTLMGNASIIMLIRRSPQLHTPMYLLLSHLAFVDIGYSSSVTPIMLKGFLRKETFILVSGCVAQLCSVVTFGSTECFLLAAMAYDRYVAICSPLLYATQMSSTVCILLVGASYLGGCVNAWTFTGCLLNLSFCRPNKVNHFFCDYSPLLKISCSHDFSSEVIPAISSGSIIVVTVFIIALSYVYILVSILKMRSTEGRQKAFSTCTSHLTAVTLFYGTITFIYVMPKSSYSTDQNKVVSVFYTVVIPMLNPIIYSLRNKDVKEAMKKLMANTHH
In short: as §1

Or7a40 (Mus musculus) = target: T9, Or7a40 (Mus musculus) (UniProt Q9JHB2)
T9 sequence (whole entry): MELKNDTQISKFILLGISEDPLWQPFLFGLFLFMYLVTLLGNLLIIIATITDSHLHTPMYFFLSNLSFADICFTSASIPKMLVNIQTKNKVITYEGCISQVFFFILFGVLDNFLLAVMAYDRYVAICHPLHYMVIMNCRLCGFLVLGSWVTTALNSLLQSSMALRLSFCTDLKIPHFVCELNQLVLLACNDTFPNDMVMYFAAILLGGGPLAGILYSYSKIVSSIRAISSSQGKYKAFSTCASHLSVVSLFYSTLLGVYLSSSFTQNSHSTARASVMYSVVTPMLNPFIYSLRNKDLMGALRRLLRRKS
In short: as §1

Or1m1 (Mus musculus) = target: T10, Or1m1 (Mus musculus) (UniProt Q8VFM9)
T10 sequence (whole entry): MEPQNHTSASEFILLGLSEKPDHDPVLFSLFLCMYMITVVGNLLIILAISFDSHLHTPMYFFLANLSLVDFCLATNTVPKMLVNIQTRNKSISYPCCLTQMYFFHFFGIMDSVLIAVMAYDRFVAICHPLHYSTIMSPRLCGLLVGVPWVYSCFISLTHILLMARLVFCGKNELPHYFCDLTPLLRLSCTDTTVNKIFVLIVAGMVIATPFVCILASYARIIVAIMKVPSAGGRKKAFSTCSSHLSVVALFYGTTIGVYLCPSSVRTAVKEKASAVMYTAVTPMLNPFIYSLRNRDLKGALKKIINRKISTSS
In short: as §1

Or5p57 (Mus musculus) = target: T11, Or5p57 (Mus musculus) (UniProt Q8VEZ0)
T11 sequence (whole entry): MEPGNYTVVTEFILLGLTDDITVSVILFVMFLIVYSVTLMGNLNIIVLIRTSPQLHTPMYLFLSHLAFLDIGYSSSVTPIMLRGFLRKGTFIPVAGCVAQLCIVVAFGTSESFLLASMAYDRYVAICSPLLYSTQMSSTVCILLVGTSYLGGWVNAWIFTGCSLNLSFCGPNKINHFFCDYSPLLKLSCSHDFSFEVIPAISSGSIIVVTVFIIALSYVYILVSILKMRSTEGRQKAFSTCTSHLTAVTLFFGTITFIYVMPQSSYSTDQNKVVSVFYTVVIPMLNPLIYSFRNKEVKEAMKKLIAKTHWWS
In short: as §1

Or5k16 (Mus musculus) = target: T12, Or5k16 (Mus musculus) (UniProt Q7TS48)
T12 sequence (whole entry): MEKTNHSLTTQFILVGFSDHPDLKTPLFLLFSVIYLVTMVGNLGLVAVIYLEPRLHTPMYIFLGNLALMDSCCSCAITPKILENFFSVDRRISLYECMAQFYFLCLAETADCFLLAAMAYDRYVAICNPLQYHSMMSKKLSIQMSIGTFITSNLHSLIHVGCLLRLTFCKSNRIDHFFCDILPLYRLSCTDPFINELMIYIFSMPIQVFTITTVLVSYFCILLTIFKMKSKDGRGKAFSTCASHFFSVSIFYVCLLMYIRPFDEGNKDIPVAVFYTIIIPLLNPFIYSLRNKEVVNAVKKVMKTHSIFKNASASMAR
In short: as §1

Q8N628 T20A L289V = tested on: Q8N628 T20A L289V
In short: as §1

Q8NGC2 A119T = tested on: Q8NGC2 A119T
In short: as §1

Q8NGH7 D88N = tested on: Q8NGH7 D88N
In short: as §1

## CCCCCC(S)C(C)CO (stereo not drawn)
OR9Q1 (Homo sapiens)
  odorant receptor agonist call: inactive
OR9Q2 (Homo sapiens)
  odorant receptor agonist call: inactive

## CCCCC(S)C(C)CO (stereo not drawn)
OR9Q1 (Homo sapiens)
  odorant receptor agonist call: inactive
OR9Q2 (Homo sapiens)
  odorant receptor agonist call: inactive

## O=C(O)CCCCCCCCCCCBr
Or10j5 (Mus musculus)
  odorant receptor agonist call: inactive

## CC1=C(O)C(=O)OC1C (stereo not drawn)
OR9Q1 (Homo sapiens)
  odorant receptor agonist call: inactive
OR9Q1 A83T
  odorant receptor agonist call: inactive
OR9Q2 (Homo sapiens)
  odorant receptor agonist call: inactive
OR9Q2 C179R
  odorant receptor agonist call: inactive

## CCCC(C)=O
Or10j5 (Mus musculus)
  odorant receptor agonist call: inactive
Or2c1 (Mus musculus)
  odorant receptor agonist call: inactive
Or5ar1 (Mus musculus)
  odorant receptor agonist call: inactive
Or5p80 (Mus musculus)
  odorant receptor agonist call: inactive
Or7a40 (Mus musculus)
  odorant receptor agonist call: inactive

## CC(CO)CS (stereo not drawn)
OR9Q1 (Homo sapiens)
  odorant receptor agonist call: inactive
OR9Q2 (Homo sapiens)
  odorant receptor agonist call: inactive

## O=C([O-])CCCCCCCC(=O)[O-].[H+].[H+]
Or10j5 (Mus musculus)
  odorant receptor agonist call: inactive
Or1m1 (Mus musculus)
  odorant receptor agonist call: inactive
Or5ar1 (Mus musculus)
  odorant receptor agonist call: inactive
Or5p57 (Mus musculus)
  odorant receptor agonist call: inactive

## CC(C)=CCCC(C)=CCO
Or10j5 (Mus musculus)
  odorant receptor agonist call: inactive
Or1m1 (Mus musculus)
  odorant receptor agonist call: inactive
Or2c1 (Mus musculus)
  odorant receptor agonist call: inactive
Or5ar1 (Mus musculus)
  odorant receptor agonist call: inactive
Or5p80 (Mus musculus)
  odorant receptor agonist call: inactive
Or7a40 (Mus musculus)
  odorant receptor agonist call: inactive

## CCCCCCCC(=O)[O-].[H+]
Or10j5 (Mus musculus)
  odorant receptor agonist call: active
Or2c1 (Mus musculus)
  odorant receptor agonist call: active
Or5ar1 (Mus musculus)
  odorant receptor agonist call: inactive
Or5p57 (Mus musculus)
  odorant receptor agonist call: inactive
Or5p80 (Mus musculus)
  odorant receptor agonist call: inactive
Or7a40 (Mus musculus)
  odorant receptor agonist call: inactive

## CC1=NC(C)C(C)S1 (stereo not drawn)
OR9Q1 (Homo sapiens)
  odorant receptor agonist call: inactive
OR9Q1 A83T
  odorant receptor agonist call: inactive
OR9Q2 (Homo sapiens)
  odorant receptor agonist call: inactive
OR9Q2 C179R
  odorant receptor agonist call: inactive
Or5k16 (Mus musculus)
  odorant receptor agonist call: active

## O=C(O)CCCCCCCCCC(=O)O
Or10j5 (Mus musculus)
  odorant receptor agonist call: inactive

## CCCCCCC=CCCC=O
OR9Q1 (Homo sapiens)
  odorant receptor agonist call: inactive
OR9Q1 A83T
  odorant receptor agonist call: inactive
OR9Q2 (Homo sapiens)
  odorant receptor agonist call: inactive
OR9Q2 C179R
  odorant receptor agonist call: inactive
Q8N628 T20A L289V
  odorant receptor agonist call: inactive
Q8NGC2 A119T
  odorant receptor agonist call: inactive
Q8NGH7 D88N
  odorant receptor agonist call: inactive

## O=C(O)CCCCCCCCCCBr
Or10j5 (Mus musculus)
  odorant receptor agonist call: inactive

## CCCCCC(=O)C(C)C(C)=O (stereo not drawn)
OR9Q1 (Homo sapiens)
  odorant receptor agonist call: inactive
OR9Q2 (Homo sapiens)
  odorant receptor agonist call: inactive

## CCCCCCCCCC(=O)[O-].[H+]
Or10j5 (Mus musculus)
  odorant receptor agonist call: inactive
Or1m1 (Mus musculus)
  odorant receptor agonist call: inactive
Or2c1 (Mus musculus)
  odorant receptor agonist call: active
Or5ar1 (Mus musculus)
  odorant receptor agonist call: inactive
Or5p80 (Mus musculus)
  odorant receptor agonist call: inactive
Or7a40 (Mus musculus)
  odorant receptor agonist call: inactive

## O=C(O)CCCCCCCCCBr
Or10j5 (Mus musculus)
  odorant receptor agonist call: inactive

## CCCCC=O
Or10j5 (Mus musculus)
  odorant receptor agonist call: inactive
Or1m1 (Mus musculus)
  odorant receptor agonist call: inactive
Or5ar1 (Mus musculus)
  odorant receptor agonist call: inactive

## CCC(=O)C(=O)CC
Or1m1 (Mus musculus)
  odorant receptor agonist call: inactive
Or2c1 (Mus musculus)
  odorant receptor agonist call: active
Or5ar1 (Mus musculus)
  odorant receptor agonist call: inactive
Or5p80 (Mus musculus)
  odorant receptor agonist call: inactive
Or7a40 (Mus musculus)
  odorant receptor agonist call: inactive

## C=C(C)C1CCC(C)C(=O)C1 (stereo not drawn)
Or1m1 (Mus musculus)
  odorant receptor agonist call: inactive
Or2c1 (Mus musculus)
  odorant receptor agonist call: inactive
Or5ar1 (Mus musculus)
  odorant receptor agonist call: inactive
Or5p80 (Mus musculus)
  odorant receptor agonist call: inactive
Or7a40 (Mus musculus)
  odorant receptor agonist call: inactive

## COc1cc(C(=O)O)ccc1O
Or1m1 (Mus musculus)
  odorant receptor agonist call: inactive
Or2c1 (Mus musculus)
  odorant receptor agonist call: inactive
Or5ar1 (Mus musculus)
  odorant receptor agonist call: inactive
Or5p80 (Mus musculus)
  odorant receptor agonist call: inactive
Or7a40 (Mus musculus)
  odorant receptor agonist call: inactive
